pIC50: −log10 of the molar value. Calls of active or inactive are those of the source. The calls are words filed in the database; no cut-off is given here.
Assays:
[1] = Drug uptake in C57BL/6N mouse whole blood at 3 mg/kg, po measured at 3 hrs; format: ADME, organism-based; conditions: read-out: Drug uptake
Summary of the method: (§1)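 Whole-blood compound exposure was measured 3 h after oral dosing (0.03-3 mg/kg) in HFD mice run through the OGTT dose titration. Unbound levels were derived using the plasma free fraction.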

[2] = system: Mus musculus; experiment: Antidiabetic activity in HFD fed C57BL/6N mouse assessed as decrease in blood glucose AUC at 3 mg/kg administered as single oral dose pretreated for 60 mins followed by glucose challenge measured after 120 mins by OGTT; format: functional; design: scale not given: the % may be the effect or the level left
Summary of the method: (§2)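 Oral dose titration (0.03-3 mg/kg) in HFD-fed mice, n=8. Dosing was followed by an oral glucose tolerance test. Net blood glucose AUC was expressed as % reduction versus vehicle, with P values versus vehicle.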

[3] = target: Somatostatin receptor type 3 (Homo sapiens, UniProt P32745); experiment: Antagonist activity at human SSTR3 expressed in CHO-K1 cell membranes; format: functional, cell-based
Chain of Somatostatin receptor type 3 (P32745 whole entry): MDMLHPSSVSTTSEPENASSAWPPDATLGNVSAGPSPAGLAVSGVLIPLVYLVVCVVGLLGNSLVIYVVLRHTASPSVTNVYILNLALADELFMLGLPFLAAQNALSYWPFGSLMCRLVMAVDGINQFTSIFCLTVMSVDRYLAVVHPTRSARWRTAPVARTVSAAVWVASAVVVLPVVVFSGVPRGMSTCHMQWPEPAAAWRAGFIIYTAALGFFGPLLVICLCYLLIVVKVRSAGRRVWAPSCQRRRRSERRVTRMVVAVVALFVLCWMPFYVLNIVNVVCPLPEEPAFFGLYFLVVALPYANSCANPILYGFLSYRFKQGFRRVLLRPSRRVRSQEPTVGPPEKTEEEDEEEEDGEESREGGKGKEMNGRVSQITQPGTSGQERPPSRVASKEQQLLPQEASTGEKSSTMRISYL
Summary of the method: (§3)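 Counter-screen by filtration membrane binding: competitive displacement of radiolabeled SST-28 from cell membranes expressing human SSTR1, SSTR2, SSTR3 or SSTR4. The IC50 is the mean of at least duplicate experiments within a maximal threefold range.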

[4] = target: Somatostatin receptor type 2 (Homo sapiens, UniProt P30874); experiment: Antagonist activity at human SSTR2 expressed in CHO-K1 cell membranes; format: functional, cell-based; summary of the method: as §3
Chain of Somatostatin receptor type 2 (P30874 whole entry): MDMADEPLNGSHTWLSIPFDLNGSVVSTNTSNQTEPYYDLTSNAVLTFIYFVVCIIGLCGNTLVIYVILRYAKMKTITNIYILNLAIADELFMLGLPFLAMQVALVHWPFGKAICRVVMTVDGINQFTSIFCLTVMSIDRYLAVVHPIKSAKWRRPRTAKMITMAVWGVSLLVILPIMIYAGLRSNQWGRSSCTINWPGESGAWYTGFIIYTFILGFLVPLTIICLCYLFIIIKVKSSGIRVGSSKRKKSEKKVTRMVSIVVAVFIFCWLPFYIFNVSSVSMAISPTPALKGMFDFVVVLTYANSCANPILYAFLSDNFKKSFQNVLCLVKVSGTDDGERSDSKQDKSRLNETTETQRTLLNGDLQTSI

[5] = target: Potassium voltage-gated channel subfamily E member 1 (Homo sapiens, UniProt P15382); experiment: Inhibition of IKs (unknown origin)
[6] = target: T1, Prostaglandin D2 receptor (Homo sapiens, UniProt Q13258); experiment: Inhibition of prostanoid DP receptor (unknown origin)
T1 sequence (Q13258 whole entry): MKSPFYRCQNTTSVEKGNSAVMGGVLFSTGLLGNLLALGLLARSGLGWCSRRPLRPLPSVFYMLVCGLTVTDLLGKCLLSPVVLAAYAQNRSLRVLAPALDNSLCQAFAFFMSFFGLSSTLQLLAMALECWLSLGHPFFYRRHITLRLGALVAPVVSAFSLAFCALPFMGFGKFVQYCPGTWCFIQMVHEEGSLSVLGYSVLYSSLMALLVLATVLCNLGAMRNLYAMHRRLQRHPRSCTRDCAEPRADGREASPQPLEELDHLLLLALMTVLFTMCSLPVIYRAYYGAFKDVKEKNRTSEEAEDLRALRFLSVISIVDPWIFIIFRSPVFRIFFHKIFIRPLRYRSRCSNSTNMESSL

[7] = Fraction unbound in rat plasma at 0.1 uM using [3H]-labeled compound; format: ADME, cell-free
[8] = Fraction unbound in rhesus monkey plasma at 0.1 uM using [3H]-labeled compound; format: ADME, cell-free, Macaca mulatta
[9] = Clearance in rat at 1 mg/kg, iv or 2 mg/kg, po; format: ADME, organism-based; conditions: in vivo
Summary of the method: (§4)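 Rat pharmacokinetics after separate intravenous (1 mg/kg) and oral (2 mg/kg) dosing. Clearance is reported in mL/kg/min and half-life in hours. Oral bioavailability is given as F (%).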

[10] = Clearance in dog at […], iv or 1 mg/kg, po; format: ADME, organism-based, Canis lupus familiaris; conditions: in vivo
[11] = Clearance in rhesus monkey at […], iv or 1 mg/kg, po; format: ADME, organism-based, Macaca mulatta; conditions: in vivo
[12] = Volume of distribution in dog at […], iv or 1 mg/kg, po; format: ADME, organism-based, Canis lupus familiaris; conditions: in vivo
[13] = Half life in dog at […], iv or 1 mg/kg, po; format: ADME, organism-based, Canis lupus familiaris; conditions: in vivo
[14] = Oral bioavailability in rat at 2 mg/kg; format: ADME, organism-based; conditions: in vivo; summary of the method: as §4
[15] = Oral bioavailability in rhesus monkey at 1 mg/kg; format: ADME, organism-based, Macaca mulatta; conditions: in vivo
[16] = target: Cytochrome P450 3A4 (Homo sapiens, UniProt P08684); experiment: Inhibition of human CYP3A4; format: ADME
Chain of Cytochrome P450 3A4 (P08684 whole entry): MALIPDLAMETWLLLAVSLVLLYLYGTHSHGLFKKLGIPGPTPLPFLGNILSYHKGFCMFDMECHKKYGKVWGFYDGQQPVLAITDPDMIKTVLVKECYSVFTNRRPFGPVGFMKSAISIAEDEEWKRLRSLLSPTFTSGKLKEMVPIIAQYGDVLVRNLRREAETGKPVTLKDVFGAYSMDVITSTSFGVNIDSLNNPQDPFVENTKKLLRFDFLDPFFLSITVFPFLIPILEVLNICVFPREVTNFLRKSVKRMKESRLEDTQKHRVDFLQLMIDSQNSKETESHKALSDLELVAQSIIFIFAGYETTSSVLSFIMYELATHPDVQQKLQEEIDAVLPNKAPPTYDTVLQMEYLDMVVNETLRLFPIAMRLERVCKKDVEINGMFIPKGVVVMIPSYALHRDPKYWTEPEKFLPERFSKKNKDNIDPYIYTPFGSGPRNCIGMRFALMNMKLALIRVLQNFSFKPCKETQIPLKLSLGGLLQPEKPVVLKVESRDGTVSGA

[17] = system: Pancreatic islet; experiment: Induction of glucose-dependent insulin secretion in human pancreatic islets at 0.5 to 5 uM preincubated for 30 mins with 16 mM glucose followed by compound addition measured after 60 mins by ELISA; format: functional, cell-based
Summary of the method: (§5)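 Isolated pancreatic islets from non-diabetic human donors were incubated with compound at 0.5 or 5 µM in 2 mM (G2) or 16 mM (G16) glucose. Insulin secretion was measured against a DMSO control, with P<0.05 significance.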

[18] = system: Pancreatic islet; experiment: Induction of glucose-dependent insulin secretion in human pancreatic islets at 0.5 to 5 uM preincubated for 30 mins with 2 mM glucose followed by compound addition measured after 60 mins by ELISA; format: functional, cell-based; summary of the method: as §5
[19] = system: Pancreatic islet; experiment: Induction of glucagon secretion in human pancreatic islets in presence of glucose by ELISA; format: functional, cell-based
Summary of the method: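 In the same human islet incubations, SST-14 and glucagon secretion were monitored alongside insulin.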

[20] = system: Mus musculus; experiment: Antidiabetic activity in HFD fed C57BL/6N mouse assessed as decrease in blood glucose AUC at 0.3 mg/kg administered as single oral dose pretreated for 60 mins followed by glucose challenge measured after 120 mins by OGTT; format: functional; design: scale not given: the % may be the effect or the level left; summary of the method: as §2
[21] = system: Mus musculus; experiment: Antidiabetic activity in HFD fed C57BL/6N mouse assessed as decrease in blood glucose AUC at 0.1 mg/kg administered as single oral dose pretreated for 60 mins followed by glucose challenge measured after 120 mins by OGTT; format: functional; design: scale not given: the % may be the effect or the level left; summary of the method: as §2
[22] = system: Mus musculus; experiment: Antidiabetic activity in HFD fed C57BL/6N mouse assessed as decrease in blood glucose AUC at 0.03 mg/kg administered as single oral dose pretreated for 60 mins followed by glucose challenge measured after 120 mins by OGTT; format: functional; design: scale not given: the % may be the effect or the level left; summary of the method: as §2
[23] = system: Mus musculus; experiment: Antidiabetic activity in HFD fed C57BL/6N mouse assessed as decrease in blood glucose AUC administered as single oral dose pretreated for 60 mins followed by glucose challenge measured after 120 mins by OGTT; conditions: read-out: MED
[24] = Drug uptake in C57BL/6N mouse whole blood at 1 mg/kg, po measured at 3 hrs; format: ADME, organism-based; conditions: read-out: Drug uptake; summary of the method: as §1
[25] = Drug uptake in C57BL/6N mouse whole blood at 0.03 mg/kg, po measured at 3 hrs; format: ADME, organism-based; conditions: read-out: Drug uptake; summary of the method: as §1
[26] = Unbound plasma concentration in C57BL/6N mouse plasma at 0.3 mg/kg, po measured at 3 hrs; format: ADME, organism-based; conditions: in vivo
[27] = Unbound plasma concentration in C57BL/6N mouse plasma at 0.03 mg/kg, po measured at 3 hrs; format: ADME, organism-based; conditions: in vivo
[28] = system: Mus musculus; experiment: Antidiabetic activity in HFD fed SSTR5 knock-out C57BL/6N mouse assessed as decrease in blood glucose AUC at 0.03 to 3 mg/kg administered as single oral dose pretreated for 60 mins followed by glucose challenge measured after 120 mins by OGTT; format: functional, organism-based
[29] = system: Mus musculus; experiment: Induction of hypoglycemia in C57BL/6N mouse assessed as decrease in basal blood glucose levels at 3 to 30 mg/kg, po measured over 5 hrs; format: organism-based; conditions: in vivo
[30] = system: Mus musculus; experiment: Antidiabetic activity in HFD fed C57BL/6N mouse assessed as increase in plasma insulin levels at 10 mg/kg, po cotreated with DPP4 inhibitor des-fluoro sitagliptin pretreated with compound for 60 mins followed by glucose challenge measured after 120 mins by OGTT; format: functional, organism-based
[31] = system: Pancreatic islet; experiment: Induction of glucose-dependent insulin secretion in human pancreatic islets at 0.5 and 5 uM preincubated for 30 mins with glucose followed by compound addition measured after 60 mins by ELISA

## CCOc1cc(CN2CCC3(CC2)CC(=O)N(c2ccc(C(=O)O)cc2)C3)cc(OCC)c1-c1ccc(F)cc1.O=C(O)C(F)(F)F
[1]
  concentration at 3 h: 0.351 µM
[2]
  Activity: 84 - 94%
[3]
  pIC50: < 5.00
[4]
  pIC50: < 5.00
[5]
  pIC50: < 4.82
[6]
  pIC50: 5.52
[7]
  Fu: 5.7%
[8]
  Fu: 5.4%
[9]
  clearance: 0.912 L/h/kg
[10]
  clearance: 0.132 L/h/kg
[11]
  clearance: 0.708 L/h/kg
[12]
  Vd: 2.82 L/kg
[13]
  half-life: 16.5 h
[14]
  bioavailability: 41%
[15]
  bioavailability: 40%
[16]
  pIC50: < 4.30
[17]
  Activity: Active
[18]
  Activity: inactive
[19]
  Activity: inactive
[20]
  Activity: 59%
[21]
  Activity: 58%
[22]
  Activity: 23%
[23]
  minimal effective dose: 0.1 mg/kg
[24]
  concentration at 3 h: 0.131 µM
[25]
  concentration at 3 h: 0.004 µM
[26]
  Cp(f): 0.0016 µM
[27]
  Cp(f): 0.0002 µM
[28]
  Activity: inactive
[29]
  Activity: Non-Toxic
[30]
  Activity: Active
[31]
  Activity: Active

From ChEMBL document CHEMBL4266056, “Discovery and Pharmacology of a Novel Somatostatin Subtype 5 (SSTR5) Antagonist: Synergy with DPP-4 Inhibition” (ACS Med Chem Lett, 2018)
